Active and inactive are the calls of the source. The calls are words filed in the database; no cut-off is given here.
Key:
[1] = Drug uptake in BALB/c mouse liver at 25 mg/kg, po via gavage measured after 4 hrs post dose by […]; assay type: ADME, organism-based; conditions: read-out: Drug uptake
Summary of the method: (§1)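 BALB/c mice get a single oral gavage dose of 25 mg/kg; tissues are collected 4 h post-dose. About 100 mg tissue is diluted 5-fold in PBS and homogenized. Homogenate is extracted as for plasma (ketoconazole internal standard, acetonitrile extraction) and quantified by HPLC-UV at 291 nm, 0.1 μM detection limit, n=2.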

[2] = Drug uptake in BALB/c mouse lungs at 25 mg/kg, po via gavage measured after 4 hrs post dose by […]; assay type: ADME, organism-based, Lung; conditions: read-out: Drug uptake; summary of the method: as §1
[3] = Half life in CD1 mouse liver microsomes at 1 uM preincubated for 5 mins followed by NADPH addition and measured by LC/MS/MS analysis; assay type: ADME, microsome; conditions: mouse, microsomes, 1 µM
[4] = Drug uptake in BALB/c mouse blood at 25 mg/kg, po via gavage measured after 4 hrs post dose by […]; assay type: ADME, organism-based; conditions: read-out: Drug uptake; summary of the method: as §1
[5] = Maximum plasma concentration in BALB/c mouse at 25 mg/kg, po via gavage by […]; assay type: ADME, organism-based; set-up: dose 25 mg/kg, route oral
Summary of the method: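 Single oral gavage dose of 25 mg/kg in BALB/c mice; blood sampled at 1, 2, 4, 6, 10, 16, 24 h. Plasma is diluted in PBS with ketoconazole internal standard, extracted with 80% acetonitrile, dried and redissolved. Analysed by reversed-phase HPLC with UV at 291/250 nm, 0.1 μM detection limit. Lifetime is time until undetectable.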

[6] = Intrinsic clearance in human liver microsomes at 1 uM preincubated for 5 mins followed by NADPH addition and measured after 45 mins by LC/MS/MS analysis; assay type: ADME, microsome; conditions: read-out: CLH
[7] = Hepatic clearance in CD1 mouse liver microsomes at 1 uM preincubated for 5 mins followed by NADPH addition and measured after 45 mins by LC/MS/MS analysis; assay type: ADME, microsome
[8] = Drug uptake in BALB/c mouse brain at 25 mg/kg, po via gavage measured after 4 hrs post dose by […]; assay type: ADME, organism-based; conditions: read-out: Drug uptake; summary of the method: as §1
[9] = biological target: Putative lanosterol 14-alpha-demethylase (Leishmania infantum) (UniProt A2TEF2); experiment: Inhibition of Leishmania infantum CYP51 expressed in Escherichia coli using [3-3H]-obtusifoliol as substrate after 60 mins by LC-MS analysis
Putative lanosterol 14-alpha-demethylase (Leishmania infantum), sequence (A2TEF2 1-480): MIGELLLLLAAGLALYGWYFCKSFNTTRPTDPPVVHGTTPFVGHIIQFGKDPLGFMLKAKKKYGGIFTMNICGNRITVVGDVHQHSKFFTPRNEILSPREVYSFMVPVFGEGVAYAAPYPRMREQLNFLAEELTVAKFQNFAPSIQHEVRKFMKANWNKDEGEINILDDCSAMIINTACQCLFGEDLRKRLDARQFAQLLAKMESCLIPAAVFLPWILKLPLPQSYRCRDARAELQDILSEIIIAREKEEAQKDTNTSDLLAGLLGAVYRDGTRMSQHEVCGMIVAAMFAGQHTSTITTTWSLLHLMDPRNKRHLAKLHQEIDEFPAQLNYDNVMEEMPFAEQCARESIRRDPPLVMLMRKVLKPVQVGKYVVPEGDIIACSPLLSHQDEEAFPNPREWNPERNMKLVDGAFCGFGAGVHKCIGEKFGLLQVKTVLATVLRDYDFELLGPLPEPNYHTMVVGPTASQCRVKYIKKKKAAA
Summary of the method: (§2)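 Reconstituted reaction: 1 μM purified CYP51, 2 μM T. brucei NADPH-P450 reductase, 100 μM dilauroylphosphatidylcholine, isocitrate dehydrogenase/isocitrate regeneration, 50 mM K phosphate pH 7.2, 10% glycerol. [3-3H]sterol substrate at 50 μM final (eburicol for T. cruzi; obtusifoliol for T. brucei and L. infantum) with inhibitor at 1.1 μM final. Preincubate 60 s at 37 °C, start with 100 μM NADPH, run 60 min, EtOAc extraction. Gives % inhibition of 14α-demethylation, triplicate, mean ± SD.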

[10] = Hepatic clearance in Sprague-Dawley rat liver microsomes at 1 uM preincubated for 5 mins followed by NADPH addition and measured after 45 mins by LC/MS/MS analysis; assay type: ADME, microsome
Summary of the method: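 Pooled liver microsomes at 0.5 mg/mL: human (mixed gender), male Sprague-Dawley rat, or male CD-1 mouse, with test compound at 1 μM, triplicate. In vitro t1/2 is scaled to CLint (45 mg microsomes/g liver; 45 g liver/kg scaling factor). CLhep uses well-stirred model with hepatic blood flow 21 (human), 70 (rat), 90 (mouse) mL/min/kg.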

[11] = Drug uptake in BALB/c mouse heart at 25 mg/kg, po via gavage measured after 4 hrs post dose by […]; assay type: ADME, organism-based; conditions: read-out: Drug uptake; summary of the method: as §1
[12] = Half life in Sprague-Dawley rat liver microsomes at 1 uM preincubated for 5 mins followed by NADPH addition and measured by LC/MS/MS analysis; assay type: ADME, microsome; conditions: microsomes, 1 µM
[13] = Drug uptake in BALB/c mouse spleen at 25 mg/kg, po via gavage measured after 4 hrs post dose by […]; assay type: ADME, organism-based; conditions: read-out: Drug uptake; summary of the method: as §1
[14] = Intrinsic clearance in CD1 mouse liver microsomes at 1 uM preincubated for 5 mins followed by NADPH addition and measured after 45 mins by LC/MS/MS analysis; assay type: ADME, microsome; conditions: read-out: CLH
[15] = Drug uptake in BALB/c mouse liver at 25 mg/kg, po via gavage measured after 2 hrs post dose by LC-MS analysis; assay type: ADME, organism-based; conditions: in vivo
[16] = biological target: Lanosterol 14-alpha-demethylase (Trypanosoma brucei brucei (strain 927/4 GUTat10.1)) (UniProt Q385E8); experiment: Inhibition of Trypanosoma brucei […] CYP51 expressed in Escherichia coli using [3-3H]-obtusifoliol as substrate after 60 mins by LC-MS analysis; summary of the method: as §2
Lanosterol 14-alpha-demethylase (Trypanosoma brucei brucei (strain 927/4 GUTat10.1)), sequence (Q385E8 1-481): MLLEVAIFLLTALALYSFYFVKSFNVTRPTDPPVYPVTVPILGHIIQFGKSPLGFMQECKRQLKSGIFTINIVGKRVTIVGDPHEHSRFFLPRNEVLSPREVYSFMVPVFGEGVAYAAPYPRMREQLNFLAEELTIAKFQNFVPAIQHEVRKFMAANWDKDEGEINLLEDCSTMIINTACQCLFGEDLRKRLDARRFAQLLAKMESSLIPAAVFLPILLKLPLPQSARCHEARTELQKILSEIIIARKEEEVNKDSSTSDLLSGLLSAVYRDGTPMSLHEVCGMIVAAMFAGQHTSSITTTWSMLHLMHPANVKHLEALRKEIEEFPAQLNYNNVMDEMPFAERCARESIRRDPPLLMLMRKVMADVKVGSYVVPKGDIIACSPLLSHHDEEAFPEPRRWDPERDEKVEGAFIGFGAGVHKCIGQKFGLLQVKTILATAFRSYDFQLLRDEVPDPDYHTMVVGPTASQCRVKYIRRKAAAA

[17] = Drug uptake in BALB/c mouse brain at 25 mg/kg, po via gavage measured after 4 hrs post dose by LC-MS analysis; conditions: in vivo
[18] = Hepatic clearance in human liver microsomes at 1 uM preincubated for 5 mins followed by NADPH addition and measured after 45 mins by LC/MS/MS analysis; assay type: ADME, microsome
[19] = Drug uptake in BALB/c mouse lungs at 25 mg/kg, po via gavage measured after 2 hrs post dose by LC-MS analysis; assay type: ADME, organism-based, Lung; conditions: in vivo
[20] = biological target: Sterol 14-alpha demethylase (Trypanosoma cruzi (strain CL Brener)) (UniProt Q7Z1V1); experiment: Inhibition of Trypanosoma cruzi Y CYP51 expressed in Escherichia coli using [3-3H]-eburicol as substrate after 60 mins by LC-MS analysis; summary of the method: as §2
Sterol 14-alpha demethylase (Trypanosoma cruzi (strain CL Brener)), sequence (Q7Z1V1 whole entry, looked up): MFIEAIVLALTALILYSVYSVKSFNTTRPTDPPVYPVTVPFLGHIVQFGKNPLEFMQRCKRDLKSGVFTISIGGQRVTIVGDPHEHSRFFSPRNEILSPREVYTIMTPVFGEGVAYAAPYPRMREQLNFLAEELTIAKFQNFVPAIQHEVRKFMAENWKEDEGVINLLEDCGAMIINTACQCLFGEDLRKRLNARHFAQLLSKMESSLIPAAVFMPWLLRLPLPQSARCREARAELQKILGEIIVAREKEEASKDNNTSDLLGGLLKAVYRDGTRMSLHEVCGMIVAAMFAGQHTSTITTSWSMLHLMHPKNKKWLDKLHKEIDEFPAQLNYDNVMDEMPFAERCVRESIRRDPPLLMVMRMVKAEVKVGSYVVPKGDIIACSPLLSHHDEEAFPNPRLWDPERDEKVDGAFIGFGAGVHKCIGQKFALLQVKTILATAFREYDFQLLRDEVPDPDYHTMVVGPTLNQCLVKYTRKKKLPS

[21] = Drug uptake in BALB/c mouse blood at 25 mg/kg, po via gavage measured after 2 hrs post dose by LC-MS analysis; assay type: ADME, organism-based; conditions: in vivo
[22] = Drug uptake in BALB/c mouse intestine at 25 mg/kg, po via gavage measured after 2 hrs post dose by LC-MS analysis; assay type: ADME, organism-based; conditions: read-out: Drug uptake
[23] = Lipophilicity, log P of the compound; assay type: physicochemical; conditions: octanol/water
[24] = Drug uptake in BALB/c mouse spleen at 25 mg/kg, po via gavage measured after 2 hrs post dose by LC-MS analysis; assay type: ADME, organism-based; conditions: in vivo
[25] = Half life in human liver microsomes at 1 uM preincubated for 5 mins followed by NADPH addition and measured by LC/MS/MS analysis; assay type: ADME, microsome; conditions: microsomes, 1 µM
[26] = Intrinsic clearance in Sprague-Dawley rat liver microsomes at 1 uM preincubated for 5 mins followed by NADPH addition and measured after 45 mins by LC/MS/MS analysis; assay type: ADME, microsome; conditions: read-out: CLH
[27] = Drug uptake in BALB/c mouse heart at 25 mg/kg, po via gavage measured after 2 hrs post dose by LC-MS analysis; assay type: ADME, organism-based; conditions: in vivo

concentration at 4 h [1]: < 0.1 µM
concentration at 4 h [2]: < 0.1 µM
t1/2 [3]: 43 min
concentration at 4 h [4]: < 0.1 µM
Cmax [5]: < 0.1 µM
CLint scaled at 1 µM [6]: 0.696 L/h/kg
CLhep predicted at 1 µM [7]: 3.16 L/h/kg
concentration at 4 h [8]: < 0.1 µM
inhibition [9]: inactive
CLhep predicted at 1 µM [10]: 1.9 L/h/kg
concentration at 4 h [11]: < 0.1 µM
t1/2 [12]: 48 min
concentration at 4 h [13]: < 0.1 µM
CLint scaled at 1 µM [14]: 7.62 L/h/kg
Drug uptake [15]: Not Active
inhibition [16]: inactive
Drug uptake [17]: Not Active
CLhep predicted at 1 µM [18]: 0.448 L/h/kg
Drug uptake [19]: Not Active
inhibition [20]: inactive
Drug uptake [21]: Not Active
concentration at 2 h [22]: 130 µM
logP [23]: 4.39
Drug uptake [24]: Not Active
t1/2 [25]: 108 min
CLint scaled at 1 µM [26]: 3.49 L/h/kg
Drug uptake [27]: Not Active
Structure (SMILES): CS(=O)(=O)c1ccc(-c2ccc([C@H](Cn3ccnc3)NC(=O)c3ccc(-c4nnc(-c5ccccc5)o4)cc3)c(Cl)c2)cc1
